Reference: ChEMBL document CHEMBL1140054, “Phosphate prodrugs derived from N-acetylglucosamine have enhanced chondroprotective activity in explant cultures and represent a new lead in antiosteoarthritis drug discovery” (J Med Chem, 2008)

How the values were obtained:
[1] = Cytotoxicity against bovine chondrocytes at 10 mM after 96 hrs by MTT cell viability assay; assay type: cell-based, Bos taurus; conditions: cattle, 10000 µM
Outline: (§1)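 Chondrocytes isolated from mature bovine (>18 months) metacarpophalangeal cartilage by 1 h 0.1% pronase then overnight 0.04% collagenase digestion at 37 °C. Cultured 96 h in serum-free DMEM with gentamicin and 1% HEPES, with or without compound (10-0.1 mM). MTT at final 1 mg/mL for 3 h; formazan dissolved in DMSO and OD read. Viability given as % of untreated cells; n experiments from different cows, in triplicate.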

[2] = Chondroprotective activity in bovine articular cartilage explant cultures assessed as reduction in IL1-induced glycosaminoglycan release at 10 mM after 96 hrs relative to control; assay type: functional, Bos taurus; parameters: scale not given: the % may be the effect or the level left
Outline: (§2)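 Full-depth articular cartilage explants (50-100 mg) from mature bovine metacarpophalangeal joints; equilibrated 48 h in DMEM with 10% FCS, gentamicin, 1% HEPES, then washed in serum-free medium. Cultured in triplicate in serum-free DMEM with or without compound (10-0.1 mM); 10 ng/mL recombinant human IL-1 added to half the wells. After 96 h, media sulfated GAG measured by DMMB dye binding (A525) against shark chondroitin sulfate C standard.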

[3] = Chondroprotective activity in bovine articular cartilage explant cultures assessed as reduction in IL1-induced glycosaminoglycan release at 10 mM after 96 hrs; assay type: functional, Bos taurus; outline: as §2
[4] = Chondroprotective activity in bovine articular cartilage explant cultures assessed as reduction in IL1-induced glycosaminoglycan release at 1 mM after 96 hrs; assay type: functional, Bos taurus; outline: as §2
[5] = Chondroprotective activity in bovine articular cartilage explant cultures assessed as reduction in IL1-induced glycosaminoglycan release at 1 mM after 96 hrs relative to control; assay type: functional, Bos taurus; parameters: scale not given: the % may be the effect or the level left; outline: as §2
[6] = Cytotoxicity against bovine chondrocytes at 1 mM after 96 hrs by MTT cell viability assay; assay type: cell-based, Bos taurus; conditions: cattle, 1000 µM; outline: as §1
[7] = Chondroprotective activity in bovine articular cartilage explant cultures assessed as reduction in IL1-induced glycosaminoglycan release at 0.1 mM after 96 hrs; assay type: functional, Bos taurus; outline: as §2
[8] = Chondroprotective activity in bovine articular cartilage explant cultures assessed as reduction in IL1-induced glycosaminoglycan release at 0.1 mM after 96 hrs relative to control; assay type: functional, Bos taurus; parameters: scale not given: the % may be the effect or the level left; outline: as §2
[9] = Cytotoxicity against bovine chondrocytes at 0.1 mM after 96 hrs by MTT cell viability assay; assay type: cell-based, Bos taurus; conditions: cattle, 100 µM; outline: as §1

| Compound | Activity [1] [%] | Activity [2] [%] | fold change (FC) [3] | fold change (FC) [4] | Activity [5] [%] | Activity [6] [%] | fold change (FC) [7] | Activity [8] [%] | Activity [9] [%] |
| --- | --- | --- | --- | --- | --- | --- | --- | --- | --- |
| COc1ccc(OP(=O)(N[C@@H](Cc2ccccc2)C(=O)OCc2ccccc2)OC[C@H]2OC(O)[C@H](NC(C)=O)[C@@H](O)[C@@H]2O)cc1 (some centres not stated) | 49 | 2.3 | 2.1 |  |  |  |  |  |  |
| COc1ccc(OP(=O)(N[C@@H](CCSC)C(=O)OCc2ccccc2)OC[C@H]2OC(O)[C@H](NC(C)=O)[C@@H](O)[C@@H]2O)cc1 (some centres not stated) |  |  |  | 1.6 | 62.2 | 49 | 3.8 | 18 | 103 |
| COc1ccc(OP(=O)(N[C@H](C)C(=O)OCc2ccccc2)OC[C@H]2OC(O)[C@H](NC(C)=O)[C@@H](O)[C@@H]2O)cc1 (some centres not stated) |  |  |  | 2.8 | 31 | 66 | 3.4 | 24.3 | 96 |
| COc1ccc(OP(=O)(OC[C@H]2OC(O)[C@H](NC(C)=O)[C@@H](O)[C@@H]2O)N2CCC[C@H]2C(=O)OCc2ccccc2)cc1 (some centres not stated) | 63 | 65.6 | 0.8 | 4.1 | 2.2 | 85 | 4 | -21.9 | 78 |
| CCOC(=O)[C@@H](NP(=O)(OC[C@H]1OC(O)[C@H](NC(C)=O)[C@@H](O)[C@@H]1O)Oc1ccc(OC)cc1)C(C)C (some centres not stated) |  |  |  |  |  |  | 4.4 | -21.1 | 94 |
| CCOC(=O)[C@H](C)NP(=O)(OC[C@H]1OC(O)[C@H](NC(C)=O)[C@@H](O)[C@@H]1O)Oc1ccc(OC)cc1 (some centres not stated) |  |  |  |  |  | 76 | 4.4 | -1.9 | 89 |
| CCOC(=O)CNP(=O)(OC[C@H]1OC(O)[C@H](NC(C)=O)[C@@H](O)[C@@H]1O)Oc1ccc(OC)cc1 (some centres not stated) |  |  |  |  |  | 37 | 3.6 | -19.3 | 78 |
| CCOC(=O)CN(C)P(=O)(OC[C@H]1OC(O)[C@H](NC(C)=O)[C@@H](O)[C@@H]1O)Oc1ccc(OC)cc1 (some centres not stated) |  |  |  |  |  | 100 | 5.4 | -16.3 | 100 |
| COc1ccc(OP(=O)(N[C@@H](C)C(=O)OCc2ccccc2)OC[C@H]2OC(O)[C@H](NC(C)=O)[C@@H](O)[C@@H]2O)cc1 (some centres not stated) | 85 | 24.2 | 2 | 4.2 | 5.6 | 81 | 4.6 | -2.2 | 104 |
| COc1ccc(OP(=O)(N[C@H](C(=O)OCc2ccccc2)C(C)C)OC[C@H]2OC(O)[C@H](NC(C)=O)[C@@H](O)[C@@H]2O)cc1 (some centres not stated) | 40 | 85.3 | 0.5 | 0.9 | 77.6 | 100 | 4 | 2.5 | 104 |
| COc1ccc(OP(=O)(N[C@H](C(=O)OC2CCCCC2)C(C)C)OC[C@H]2OC(O)[C@H](NC(C)=O)[C@@H](O)[C@@H]2O)cc1 (some centres not stated) |  |  |  |  |  | 30 | 4.8 | -6.3 | 92 |
| COC(=O)[C@H](C)NP(=O)(OC[C@H]1OC(O)[C@H](NC(C)=O)[C@@H](O)[C@@H]1O)Oc1ccc(OC)cc1 (some centres not stated) |  |  |  |  |  | 37 | 3.9 | 15.8 | 97 |
| COc1ccc(OP(=O)(N[C@H](C(=O)OC(C)C)C(C)C)OC[C@H]2OC(O)[C@H](NC(C)=O)[C@@H](O)[C@@H]2O)cc1 (some centres not stated) |  |  |  | 3.6 | 12.1 | 56 | 3.2 | 14 | 93 |
| CCCCOC(=O)[C@@H]1CCCN1P(=O)(OC[C@H]1OC(O)[C@H](NC(C)=O)[C@@H](O)[C@@H]1O)Oc1ccc(OC)cc1 (some centres not stated) |  |  |  |  |  |  | 4.1 | -17.5 | 98 |
| COc1ccc(OP(=O)(NCC(=O)OCc2ccccc2)OC[C@H]2OC(O)[C@H](NC(C)=O)[C@@H](O)[C@@H]2O)cc1 (some centres not stated) |  |  |  | 1.2 | 73.6 | 100 | 4.2 | -12.2 | 99 |
| CC[C@H](C)[C@H](NP(=O)(OC[C@H]1OC(O)[C@H](NC(C)=O)[C@@H](O)[C@@H]1O)Oc1ccc(OC)cc1)C(=O)OCc1ccccc1 (some centres not stated) | 56 | 74.6 | 0.5 | 1.2 | 70.8 | 118 | 3.9 | 5.2 | 110 |
| COc1ccc(OP(=O)(N[C@@H](CC(C)C)C(=O)OCc2ccccc2)OC[C@H]2OC(O)[C@H](NC(C)=O)[C@@H](O)[C@@H]2O)cc1 (some centres not stated) | 39 | 64 | 0.9 | 2.6 | 44.7 | 20 | 4.1 | 12.2 | 87 |
| COc1ccc(OP(=O)(NC(C)(C)C(=O)OCc2ccccc2)OC[C@H]2OC(O)[C@H](NC(C)=O)[C@@H](O)[C@@H]2O)cc1 (some centres not stated) |  |  |  | 4.2 | -0.3 | 95 | 3.4 | -2.2 | 99 |
| N[C@H]1C(O)O[C@H](CO)[C@@H](O)[C@@H]1O (some centres not stated) [GLUCOSAMINE] | 56 | 19 | 2 | 4.7 | 3.4 | 88 | 5.1 | 0.8 | 106 |
| CC(=O)N[C@@H]1[C@@H](O)[C@H](O)[C@@H](CO)O[C@H]1O [N-ACETYLGLUCOSAMINE] | 61 | 9.3 | 2.9 | 4.5 | -1 | 70 | 4.3 | 5.4 | 107 |
